Source: ChEMBL document CHEMBL1165965, “Synthesis and structure-activity relationships of 1,2,3,4-tetrahydropyrido[2,3-b]pyrazines as potent and selective inhibitors of the anaplastic lymphoma kinase” (Bioorg Med Chem, 2010)

How the values were obtained:
[1] = molecular target: Tyrosine-protein kinase JAK1 (Homo sapiens) (UniProt P23458); assay: Inhibition of JAK1 JH1 catalytic domain at 1 uM
Summary of the method: (§1)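 Single-concentration screen on the Ambit KINOMEscan platform, run against a panel of 250–400 kinases. Per-kinase inhibition was also summarized as S(90), the fraction of kinases inhibited by more than 90%.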

[2] = molecular target: Mitogen-activated protein kinase kinase kinase kinase 4 (Homo sapiens) (UniProt O95819); assay: Inhibition of MAP4K4 at 1 uM; summary of the method: as §1
[3] = molecular target: Macrophage-stimulating protein receptor (Homo sapiens) (UniProt Q04912); assay: Inhibition of MST1R at 1 uM
Macrophage-stimulating protein receptor (Homo sapiens), sequence (Q04912 25-304 limits assumed): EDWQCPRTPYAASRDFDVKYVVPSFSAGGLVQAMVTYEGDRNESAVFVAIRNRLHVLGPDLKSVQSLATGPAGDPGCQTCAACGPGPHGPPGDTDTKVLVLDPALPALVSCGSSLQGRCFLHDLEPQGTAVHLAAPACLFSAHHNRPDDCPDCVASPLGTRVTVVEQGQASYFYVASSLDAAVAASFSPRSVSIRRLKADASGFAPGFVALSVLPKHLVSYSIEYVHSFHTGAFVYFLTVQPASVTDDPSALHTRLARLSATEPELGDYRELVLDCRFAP
Macrophage-stimulating protein receptor (Homo sapiens), sequence (Q04912 310-1400 limits assumed): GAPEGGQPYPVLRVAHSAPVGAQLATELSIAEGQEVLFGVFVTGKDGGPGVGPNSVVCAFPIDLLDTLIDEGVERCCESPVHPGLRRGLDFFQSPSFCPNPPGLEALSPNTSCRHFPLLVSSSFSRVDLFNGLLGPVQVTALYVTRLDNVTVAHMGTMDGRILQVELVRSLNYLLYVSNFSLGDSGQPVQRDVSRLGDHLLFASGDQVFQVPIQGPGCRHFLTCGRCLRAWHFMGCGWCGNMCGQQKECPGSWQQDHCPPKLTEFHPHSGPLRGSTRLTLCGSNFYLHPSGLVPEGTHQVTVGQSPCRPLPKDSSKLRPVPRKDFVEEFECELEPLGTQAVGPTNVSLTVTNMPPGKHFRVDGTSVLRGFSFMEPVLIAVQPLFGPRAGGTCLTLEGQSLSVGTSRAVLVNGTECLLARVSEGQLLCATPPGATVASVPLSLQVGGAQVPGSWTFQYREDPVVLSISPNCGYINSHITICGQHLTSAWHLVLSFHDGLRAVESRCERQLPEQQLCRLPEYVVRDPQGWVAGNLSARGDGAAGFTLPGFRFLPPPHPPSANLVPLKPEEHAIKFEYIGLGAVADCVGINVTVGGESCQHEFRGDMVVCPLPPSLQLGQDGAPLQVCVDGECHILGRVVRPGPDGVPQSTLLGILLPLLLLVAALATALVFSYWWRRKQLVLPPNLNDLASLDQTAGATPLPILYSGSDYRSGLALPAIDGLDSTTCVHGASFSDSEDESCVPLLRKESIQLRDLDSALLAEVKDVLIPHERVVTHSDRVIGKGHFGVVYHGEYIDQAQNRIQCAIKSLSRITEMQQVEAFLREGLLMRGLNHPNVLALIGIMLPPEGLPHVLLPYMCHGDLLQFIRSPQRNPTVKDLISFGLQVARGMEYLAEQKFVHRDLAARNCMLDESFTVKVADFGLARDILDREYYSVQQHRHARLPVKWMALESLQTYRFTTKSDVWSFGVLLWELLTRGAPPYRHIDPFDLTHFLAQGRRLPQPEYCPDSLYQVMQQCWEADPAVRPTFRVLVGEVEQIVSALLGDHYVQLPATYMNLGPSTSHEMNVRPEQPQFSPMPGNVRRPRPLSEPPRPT

[4] = molecular target: Serine/threonine-protein kinase 26 (Homo sapiens) (UniProt Q9P289); assay: Inhibition of MST4 at 1 uM
Serine/threonine-protein kinase 26 (Homo sapiens), sequence (Q9P289 2-416 limits assumed): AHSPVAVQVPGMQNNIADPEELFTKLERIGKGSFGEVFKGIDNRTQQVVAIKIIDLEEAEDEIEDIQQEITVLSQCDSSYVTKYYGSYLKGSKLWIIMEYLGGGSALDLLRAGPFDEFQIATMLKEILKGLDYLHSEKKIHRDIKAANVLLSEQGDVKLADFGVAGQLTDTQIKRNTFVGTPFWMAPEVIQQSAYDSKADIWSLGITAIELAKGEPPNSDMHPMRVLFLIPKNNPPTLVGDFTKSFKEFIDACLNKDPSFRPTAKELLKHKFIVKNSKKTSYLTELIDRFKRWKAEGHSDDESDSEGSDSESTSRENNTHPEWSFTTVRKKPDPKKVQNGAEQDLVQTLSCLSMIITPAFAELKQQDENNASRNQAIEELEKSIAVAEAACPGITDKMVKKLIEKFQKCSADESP

[5] = molecular target: Serine/threonine-protein kinase PLK1 (Homo sapiens) (UniProt P53350); assay: Inhibition of PLK1 at 1 uM
Serine/threonine-protein kinase PLK1 (Homo sapiens), sequence (P53350 whole entry): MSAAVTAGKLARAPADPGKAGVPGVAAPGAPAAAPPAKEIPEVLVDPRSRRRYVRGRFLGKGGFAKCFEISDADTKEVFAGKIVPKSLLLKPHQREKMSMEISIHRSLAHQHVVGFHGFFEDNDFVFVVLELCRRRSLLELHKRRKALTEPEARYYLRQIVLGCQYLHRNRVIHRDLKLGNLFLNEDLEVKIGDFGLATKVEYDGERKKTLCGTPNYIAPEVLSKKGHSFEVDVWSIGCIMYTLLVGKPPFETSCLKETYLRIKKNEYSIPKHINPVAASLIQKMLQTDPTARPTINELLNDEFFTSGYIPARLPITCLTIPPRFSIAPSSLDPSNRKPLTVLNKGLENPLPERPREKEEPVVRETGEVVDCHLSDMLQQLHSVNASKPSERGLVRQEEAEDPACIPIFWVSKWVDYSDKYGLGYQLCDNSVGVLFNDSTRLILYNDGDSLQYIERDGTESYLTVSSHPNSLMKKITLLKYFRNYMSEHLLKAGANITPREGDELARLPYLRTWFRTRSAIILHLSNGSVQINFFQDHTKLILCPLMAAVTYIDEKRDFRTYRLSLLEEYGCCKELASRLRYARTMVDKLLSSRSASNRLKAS

[6] = molecular target: T1, Serine/threonine-protein kinase PLK4 (Homo sapiens) (UniProt O00444); assay: Inhibition of PLK4 at 1 uM
T1 sequence (whole entry): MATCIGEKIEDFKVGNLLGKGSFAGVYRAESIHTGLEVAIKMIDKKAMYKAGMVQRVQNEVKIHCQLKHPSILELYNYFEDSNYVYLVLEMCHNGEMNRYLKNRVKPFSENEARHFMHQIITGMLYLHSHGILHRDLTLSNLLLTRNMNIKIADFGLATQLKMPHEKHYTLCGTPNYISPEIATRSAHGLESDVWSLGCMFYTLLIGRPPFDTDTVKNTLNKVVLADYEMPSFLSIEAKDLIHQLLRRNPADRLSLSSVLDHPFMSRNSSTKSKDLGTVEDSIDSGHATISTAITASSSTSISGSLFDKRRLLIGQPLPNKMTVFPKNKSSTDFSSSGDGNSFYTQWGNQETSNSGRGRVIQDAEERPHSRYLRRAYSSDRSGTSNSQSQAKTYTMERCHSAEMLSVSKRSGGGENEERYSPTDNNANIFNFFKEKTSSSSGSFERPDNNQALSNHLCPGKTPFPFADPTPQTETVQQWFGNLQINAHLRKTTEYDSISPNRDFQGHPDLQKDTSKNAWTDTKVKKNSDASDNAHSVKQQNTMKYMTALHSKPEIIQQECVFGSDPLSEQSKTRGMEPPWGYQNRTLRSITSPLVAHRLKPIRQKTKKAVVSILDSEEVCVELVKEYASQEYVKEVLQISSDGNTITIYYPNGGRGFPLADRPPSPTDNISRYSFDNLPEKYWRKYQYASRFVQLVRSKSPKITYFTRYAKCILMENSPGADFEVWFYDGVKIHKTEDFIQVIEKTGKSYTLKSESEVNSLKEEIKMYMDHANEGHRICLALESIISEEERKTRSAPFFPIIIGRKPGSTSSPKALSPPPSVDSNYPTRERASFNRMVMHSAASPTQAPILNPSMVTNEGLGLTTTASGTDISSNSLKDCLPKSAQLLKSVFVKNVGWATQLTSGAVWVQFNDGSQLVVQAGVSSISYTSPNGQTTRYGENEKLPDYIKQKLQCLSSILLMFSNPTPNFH

[7] = molecular target: Dual specificity testis-specific protein kinase 1 (Homo sapiens) (UniProt Q15569); assay: Inhibition of TESK1 at 1 uM
[8] = molecular target: TGF-beta receptor type-2 (Homo sapiens) (UniProt P37173); assay: Inhibition of TGFBR2 at 1 uM
TGF-beta receptor type-2 (Homo sapiens), sequence (P37173 whole entry): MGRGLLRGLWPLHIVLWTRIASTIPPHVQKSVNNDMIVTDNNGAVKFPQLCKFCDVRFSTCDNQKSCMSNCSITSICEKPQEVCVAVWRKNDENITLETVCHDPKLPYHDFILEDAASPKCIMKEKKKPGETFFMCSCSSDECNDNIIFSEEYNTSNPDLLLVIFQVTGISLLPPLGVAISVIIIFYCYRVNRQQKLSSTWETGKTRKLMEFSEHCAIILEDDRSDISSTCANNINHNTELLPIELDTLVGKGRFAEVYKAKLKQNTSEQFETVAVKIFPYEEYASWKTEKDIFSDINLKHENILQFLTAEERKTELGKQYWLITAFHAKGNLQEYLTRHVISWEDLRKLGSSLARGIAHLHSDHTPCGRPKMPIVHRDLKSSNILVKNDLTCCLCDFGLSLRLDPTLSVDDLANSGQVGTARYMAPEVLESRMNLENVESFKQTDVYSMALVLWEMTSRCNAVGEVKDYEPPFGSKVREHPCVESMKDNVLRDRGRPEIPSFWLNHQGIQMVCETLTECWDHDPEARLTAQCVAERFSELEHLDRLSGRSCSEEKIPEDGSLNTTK

[9] = molecular target: BDNF/NT-3 growth factors receptor (Homo sapiens) (UniProt Q16620); assay: Inhibition of TRKB at 1 uM; summary of the method: as §1
BDNF/NT-3 growth factors receptor (Homo sapiens), sequence (Q16620 32-822 limits assumed): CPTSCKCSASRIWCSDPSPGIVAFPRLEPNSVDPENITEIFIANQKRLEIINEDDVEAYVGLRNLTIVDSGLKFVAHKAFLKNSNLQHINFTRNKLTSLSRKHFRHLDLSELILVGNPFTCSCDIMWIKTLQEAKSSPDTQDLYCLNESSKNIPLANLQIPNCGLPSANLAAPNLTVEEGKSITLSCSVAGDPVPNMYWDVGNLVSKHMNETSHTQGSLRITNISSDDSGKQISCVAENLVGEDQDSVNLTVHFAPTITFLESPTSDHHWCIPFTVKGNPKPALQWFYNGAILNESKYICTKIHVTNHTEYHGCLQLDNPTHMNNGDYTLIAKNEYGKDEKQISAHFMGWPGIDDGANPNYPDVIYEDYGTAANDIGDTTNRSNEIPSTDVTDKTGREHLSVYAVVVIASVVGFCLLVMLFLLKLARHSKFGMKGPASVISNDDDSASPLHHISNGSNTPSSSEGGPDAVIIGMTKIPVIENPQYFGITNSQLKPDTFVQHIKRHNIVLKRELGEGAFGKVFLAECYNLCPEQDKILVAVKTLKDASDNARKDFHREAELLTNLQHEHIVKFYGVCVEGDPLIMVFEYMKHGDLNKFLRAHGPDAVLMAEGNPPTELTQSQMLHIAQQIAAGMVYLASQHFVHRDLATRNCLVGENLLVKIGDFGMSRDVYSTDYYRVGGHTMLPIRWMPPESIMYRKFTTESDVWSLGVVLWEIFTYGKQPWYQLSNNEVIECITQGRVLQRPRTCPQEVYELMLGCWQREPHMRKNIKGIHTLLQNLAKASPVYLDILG

[10] = molecular target: T2, Serine/threonine-protein kinase DCLK2 (Homo sapiens) (UniProt Q8N568); assay: Inhibition of DCAMKL2 at 1 uM
T2 sequence (whole entry): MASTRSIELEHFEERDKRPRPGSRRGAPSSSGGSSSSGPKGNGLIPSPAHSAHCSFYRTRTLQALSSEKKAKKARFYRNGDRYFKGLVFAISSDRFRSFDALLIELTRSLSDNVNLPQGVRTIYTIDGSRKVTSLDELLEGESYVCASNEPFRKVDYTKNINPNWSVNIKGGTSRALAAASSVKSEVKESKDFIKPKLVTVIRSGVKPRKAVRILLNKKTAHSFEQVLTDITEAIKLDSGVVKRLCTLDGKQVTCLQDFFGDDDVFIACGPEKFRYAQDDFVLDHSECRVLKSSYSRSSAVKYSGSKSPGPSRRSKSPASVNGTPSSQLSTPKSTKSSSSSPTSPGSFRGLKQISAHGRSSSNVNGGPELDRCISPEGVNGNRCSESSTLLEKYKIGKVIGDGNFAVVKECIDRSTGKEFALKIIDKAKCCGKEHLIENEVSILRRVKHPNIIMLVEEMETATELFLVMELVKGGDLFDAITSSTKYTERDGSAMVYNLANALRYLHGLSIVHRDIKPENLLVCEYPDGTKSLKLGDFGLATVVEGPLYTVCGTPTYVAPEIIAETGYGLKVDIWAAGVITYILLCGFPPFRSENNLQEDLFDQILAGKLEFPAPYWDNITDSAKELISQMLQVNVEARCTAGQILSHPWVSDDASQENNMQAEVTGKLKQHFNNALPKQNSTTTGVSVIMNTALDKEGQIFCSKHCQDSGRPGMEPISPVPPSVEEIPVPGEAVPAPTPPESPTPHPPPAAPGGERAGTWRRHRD

[11] = molecular target: Serine/threonine-protein kinase MRCK gamma (Homo sapiens) (UniProt Q6DT37); assay: Inhibition of DMPK2 at 1 uM
Summary of the method: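 Single-concentration screen using Ambit Bioscience KINOMEscan technology across a panel of 250–400 kinases. Per-kinase inhibition from this screen was summarized as S(90), the fraction of kinases inhibited by more than 90%.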

[12] = molecular target: Tyrosine-protein kinase Fgr (Homo sapiens) (UniProt P09769); assay: Inhibition of FGR at 1 uM; summary of the method: as §1
[13] = molecular target: G protein-coupled receptor kinase 4 (Homo sapiens) (UniProt P32298); assay: Inhibition of GRK4 at 1 uM
G protein-coupled receptor kinase 4 (Homo sapiens), sequence (P32298 whole entry, looked up): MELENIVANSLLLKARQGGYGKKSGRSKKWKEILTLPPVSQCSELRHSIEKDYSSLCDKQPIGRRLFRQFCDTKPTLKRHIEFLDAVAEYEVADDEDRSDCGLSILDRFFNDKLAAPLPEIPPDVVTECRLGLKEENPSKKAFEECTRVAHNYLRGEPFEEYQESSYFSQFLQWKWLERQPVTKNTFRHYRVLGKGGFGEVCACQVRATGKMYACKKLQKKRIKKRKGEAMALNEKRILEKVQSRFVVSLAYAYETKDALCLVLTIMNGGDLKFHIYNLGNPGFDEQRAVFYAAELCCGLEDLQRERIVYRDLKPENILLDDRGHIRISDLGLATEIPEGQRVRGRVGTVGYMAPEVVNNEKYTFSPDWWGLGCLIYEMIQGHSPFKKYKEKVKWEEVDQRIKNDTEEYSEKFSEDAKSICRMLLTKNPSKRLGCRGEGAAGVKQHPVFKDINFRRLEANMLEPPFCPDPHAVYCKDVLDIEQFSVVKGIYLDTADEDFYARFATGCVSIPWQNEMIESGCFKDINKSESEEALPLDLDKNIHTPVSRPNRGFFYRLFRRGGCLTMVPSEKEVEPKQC

[14] = molecular target: Tyrosine-protein kinase HCK (Homo sapiens) (UniProt P08631); assay: Inhibition of HCK at 1 uM; summary of the method: as §1
Tyrosine-protein kinase HCK (Homo sapiens), sequence (P08631 2-526 limits assumed): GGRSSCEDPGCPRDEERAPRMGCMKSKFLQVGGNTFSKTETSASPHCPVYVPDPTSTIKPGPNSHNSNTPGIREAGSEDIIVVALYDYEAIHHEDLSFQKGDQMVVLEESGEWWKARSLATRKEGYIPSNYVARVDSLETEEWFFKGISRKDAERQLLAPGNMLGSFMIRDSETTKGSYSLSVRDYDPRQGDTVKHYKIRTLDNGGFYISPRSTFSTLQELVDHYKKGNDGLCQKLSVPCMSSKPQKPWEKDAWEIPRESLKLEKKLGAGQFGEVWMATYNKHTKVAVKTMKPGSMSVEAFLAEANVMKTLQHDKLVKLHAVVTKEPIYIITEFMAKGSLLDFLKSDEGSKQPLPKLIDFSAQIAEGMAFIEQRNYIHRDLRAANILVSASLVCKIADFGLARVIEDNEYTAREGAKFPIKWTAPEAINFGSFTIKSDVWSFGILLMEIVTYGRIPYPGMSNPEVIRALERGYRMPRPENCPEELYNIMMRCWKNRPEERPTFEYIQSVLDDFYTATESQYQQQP

SMILES | inhibition [1] | inhibition [2] | inhibition [3] | inhibition [4] | inhibition [5] | inhibition [6] | inhibition [7] | inhibition [8] | inhibition [9] | inhibition [10] | inhibition [11] | inhibition [12] | inhibition [13] | inhibition [14]
CN1CCN(c2ccc(-c3cnc4c(c3)N(Cc3cc(Cl)ccc3Cl)CCN4)cn2)CC1 | 89% | < 50% | < 50% | < 50% | < 50% | < 50% | < 50% | < 50% | 72% | < 50% | < 50% | < 50% | < 50% | < 50%
CN1CCN(c2ccc(-c3cnc4c(c3)N(Cc3cc(Cl)ccc3C(F)(F)F)CCN4)cn2)CC1 | 93% | < 50% | < 50% | < 50% | < 50% | < 50% | < 50% | < 50% | < 50% | < 50% | < 50% | < 50% | < 50% | < 50%
CN1CCN(c2ccc(-c3cnc4c(c3)N(Cc3c(F)ccc(F)c3Cl)CCN4)cn2)CC1 | < 50% | 76% | < 50% | < 50% | < 50% | < 50% | < 50% | < 50% | 72% | < 50% | < 50% | < 50% | < 50% | < 50%
O=C(c1ccc(-c2cnc3c(c2)N(Cc2cc(Cl)ccc2C(F)(F)F)CCN3)cc1)N1CCC(N2CCCC2)CC1 | < 50% | < 50% |  | < 50% | < 50% | 92.4% | 88.5% | < 50% | 73.6% |  | < 50% | < 50% |  | < 50%
COC1CCN(C(=O)c2ccc(-c3cnc4c(c3)N(Cc3cc(Cl)ccc3C(F)(F)F)CCN4)cc2)CC1 | < 50% | < 50% |  | < 50% | < 50% | 73.8% | < 50% | < 50% | < 50% |  | < 50% | < 50% |  | < 50%
FC(F)(F)c1ccc(Cl)cc1CN1CCNc2ncc(-c3ccnc(N4CCNCC4)c3)cc21 | 78% | < 50% | < 50% | < 50% | < 50% | < 50% | < 50% | < 50% | 79% | 96% | < 50% | < 50% | < 50% | < 50%
CN1CCN(c2ccc(-c3cnc4c(c3)N(Cc3cc(F)ccc3F)CCN4)cn2)CC1 | 88% | < 50% | < 50% | < 50% | < 50% | < 50% | < 50% | < 50% | 58% | < 50% | < 50% | < 50% | < 50% | < 50%
O=C(c1ccc(-c2cnc3c(c2)N(Cc2cc(Cl)ccc2C(F)(F)F)CCN3)cc1)N1CCCCC1 | < 50% | < 50% |  | < 50% | < 50% | < 50% | < 50% | < 50% | < 50% |  | < 50% | < 50% |  | < 50%
CC(=O)N1CCN(c2cc(-c3cnc4c(c3)N(Cc3cc(Cl)ccc3C(F)(F)F)CCN4)ccn2)CC1 | 96% | < 50% | < 50% | < 50% | < 50% | < 50% | < 50% | < 50% | 76% | < 50% | < 50% | < 50% | < 50% | < 50%
O=C(O)c1ccc(-c2cnc3c(c2)N(Cc2cc(Cl)ccc2C(F)(F)F)CCN3)cc1 |  | < 50% |  | < 50% | < 50% | 91.7% | < 50% | < 50% | 65% |  | < 50% | < 50% |  | < 50%
